The source made the active and inactive calls. The calls are words filed in the database; no cut-off is given here.
Key:
[1] = test system: Radical scavenging activity; assay: Antioxidant activity assessed as DPPH radical scavenging activity after 30 mins; assay type: functional; design: concentration or dose not given beside the values
Method in brief: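 Test sample (0.5 mM stock in DMSO, 5 µL) mixed with 95 µL DPPH in ethanol and incubated at 37 °C for 30 min. Absorbance read at 515 nm. Percent radical scavenging calculated against a DMSO-containing control; 3-tert-butyl-4-hydroxyanisole used as reference.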

Escherichia coli [2] = assay: Antibacterial activity against Escherichia coli at 1 mg/ml by agar well diffusion method; assay type: functional, organism-based
Method in brief: (§1)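 Agar well diffusion; compounds loaded into 6 mm wells at 1 mg per ml DMSO, with a DMSO-only (0) control. Read-out: inhibition zone diameter (mm).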

Shigella flexneri [3] = assay: Antibacterial activity against Shigella flexneri at 1 mg/ml by agar well diffusion method; assay type: functional; conditions: for zone of inhibition at 1000 µg/mL: read-out: IZ; method in brief: as §1
Bacillus subtilis [4] = assay: Antibacterial activity against Bacillus subtilis at 1 mg/ml by agar well diffusion method; assay type: functional, organism-based; method in brief: as §1
Staphylococcus aureus [5] = assay: Antibacterial activity against Staphylococcus aureus at 1 mg/ml by agar well diffusion method; assay type: functional; conditions: for zone of inhibition at 1000 µg/mL: read-out: IZ; method in brief: as §1
Pseudomonas aeruginosa [6] = assay: Antibacterial activity against Pseudomonas aeruginosa at 1 mg/ml by agar well diffusion method; assay type: functional, organism-based; method in brief: as §1
[7] = test system: Salmonella enterica subsp. enterica serovar Typhi str. CT18; assay: Antibacterial activity against Salmonella typhi at 1 mg/ml by agar well diffusion method; assay type: functional; conditions: for zone of inhibition at 1000 µg/mL: read-out: IZ
Method in brief: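 Agar well diffusion against Salmonella typhi. Samples were dissolved in DMSO at 1 mg per ml and applied to 6 mm diameter wells. A solvent-only well served as control. Activity was read as inhibition zone diameter in mm.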

Escherichia coli [8] = assay: Antibacterial activity against Escherichia coli at 10 ug/disk by agar well diffusion method; assay type: functional; conditions: read-out: IZ
Method in brief: (§2)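 Agar well diffusion with imipenem as the standard at 10 µg per disc, run alongside 6 mm wells and a DMSO-only control. Read-out: inhibition zone diameter (mm).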

Shigella flexneri [9] = assay: Antibacterial activity against Shigella flexneri at 10 ug/disk by agar well diffusion method; assay type: functional; conditions: read-out: IZ; method in brief: as §2
Bacillus subtilis [10] = assay: Antibacterial activity against Bacillus subtilis at 10 ug/disk by agar well diffusion method; assay type: functional; conditions: read-out: IZ; method in brief: as §2
Staphylococcus aureus [11] = assay: Antibacterial activity against Staphylococcus aureus at 10 ug/disk by agar well diffusion method; assay type: functional; conditions: read-out: IZ; method in brief: as §2
Pseudomonas aeruginosa [12] = assay: Antibacterial activity against Pseudomonas aeruginosa at 10 ug/disk by agar well diffusion method; assay type: functional; conditions: read-out: IZ; method in brief: as §2
[13] = test system: Salmonella enterica subsp. enterica serovar Typhi str. CT18; assay: Antibacterial activity against Salmonella typhi at 10 ug/disk by agar well diffusion method; assay type: functional; conditions: read-out: IZ
Method in brief: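 Agar well diffusion against Salmonella typhi, using the reference antibiotic imipenem applied at 10 µg per disc alongside 6 mm sample wells. Activity was read as inhibition zone diameter in mm.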

| Compound | Activity [1] | inhibition zone (IZ) (Escherichia coli [2]) | zone of inhibition at 1000 µg/mL (Shigella flexneri [3]) | inhibition zone (IZ) (Bacillus subtilis [4]) | inhibition zone (IZ) (Staphylococcus aureus [5]) | inhibition zone (IZ) (Pseudomonas aeruginosa [6]) | inhibition zone (IZ) [7] | inhibition zone (IZ) (Shigella flexneri [3]) | zone of inhibition at 1000 µg/mL [7] | zone of inhibition at 1000 µg/mL (Staphylococcus aureus [5]) | zone of inhibition at 10 µg/disc (Escherichia coli [8]) | zone of inhibition at 10 µg/disc (Shigella flexneri [9]) | zone of inhibition at 10 µg/disc (Bacillus subtilis [10]) | zone of inhibition at 10 µg/disc (Staphylococcus aureus [11]) | zone of inhibition at 10 µg/disc (Pseudomonas aeruginosa [12]) | zone of inhibition at 10 µg/disc [13] |
| --- | --- | --- | --- | --- | --- | --- | --- | --- | --- | --- | --- | --- | --- | --- | --- | --- |
| O=C(N/N=C/c1ccc(Cl)cc1Cl)C1=C(O)c2ccccc2S(=O)(=O)N1 | 43.8% | inactive | 10 mm | inactive | inactive | inactive | inactive |  |  |  |  |  |  |  |  |  |
| O=C(N/N=C/c1ccc(O)cc1O)C1=C(O)c2ccccc2S(=O)(=O)N1 | 65% | inactive |  | inactive | inactive | inactive |  | inactive | 28 mm |  |  |  |  |  |  |  |
| COc1ccc(/C=N/NC(=O)C2=C(O)c3ccccc3S(=O)(=O)N2)cc1O | 42.9% | inactive | 10 mm | inactive |  | inactive | inactive |  |  | 10 mm |  |  |  |  |  |  |
| O=C(N/N=C/c1ccc(Cl)cc1)C1=C(O)c2ccccc2S(=O)(=O)N1 | 21.2% | inactive |  | inactive | inactive | inactive | inactive | inactive |  |  |  |  |  |  |  |  |
| O=C(N/N=C/c1ccccc1[N+](=O)[O-])C1=C(O)c2ccccc2S(=O)(=O)N1 | 37.3% | inactive |  | inactive |  | inactive |  | inactive | 11 mm | 10 mm |  |  |  |  |  |  |
| O=C(N/N=C/c1cccc(Cl)c1)C1=C(O)c2ccccc2S(=O)(=O)N1 | 23.8% | inactive |  | inactive | inactive | inactive | inactive | inactive |  |  |  |  |  |  |  |  |
| COc1ccc(/C=N/NC(=O)C2=C(O)c3ccccc3S(=O)(=O)N2)c(OC)c1 | 68.2% | inactive |  | inactive | inactive | inactive | inactive | inactive |  |  |  |  |  |  |  |  |
| COc1cc(/C=N/NC(=O)C2=C(O)c3ccccc3S(=O)(=O)N2)ccc1O | 35% | inactive |  | inactive |  | inactive | inactive | inactive |  | 15 mm |  |  |  |  |  |  |
| COc1ccc(/C=N/NC(=O)C2=C(O)c3ccccc3S(=O)(=O)N2)c(OC)c1OC | 43.6% | inactive | 22 mm | inactive |  | inactive | inactive |  |  | 21 mm |  |  |  |  |  |  |
| O=C(N/N=C/c1ccccc1O)C1=C(O)c2ccccc2S(=O)(=O)N1 | 40.7% | inactive |  | inactive | inactive | inactive | inactive | inactive |  |  |  |  |  |  |  |  |
| O=C(N/N=C/c1ccccc1)C1=C(O)c2ccccc2S(=O)(=O)N1 | 37.6% | inactive |  | inactive | inactive | inactive | inactive | inactive |  |  |  |  |  |  |  |  |
| C[C@@H](O)[C@H]1C(=O)N2C(C(=O)O)=C(SCCNC=N)C[C@H]12 [IMIPENEM ANHYDROUS] |  |  |  |  |  |  |  |  |  |  | 30 mm | 37 mm | 36 mm | 26 mm | 32 mm | 30 mm |
| O=C(N/N=C/c1ccccc1Cl)C1=C(O)c2ccccc2S(=O)(=O)N1 | 57.4% | inactive |  | inactive | inactive | inactive | inactive | inactive |  |  |  |  |  |  |  |  |
| COc1ccc(O)c(C(C)(C)C)c1.COc1ccc(O)cc1C(C)(C)C | 92.6% | inactive |  | inactive | inactive | inactive | inactive | inactive |  |  |  |  |  |  |  |  |
| COc1ccc(/C=N/NC(=O)C2=C(O)c3ccccc3S(=O)(=O)N2)cc1 | 43.7% | inactive |  | inactive |  | inactive | inactive | inactive |  | 12 mm |  |  |  |  |  |  |
| O=C(N/N=C/c1ccc([N+](=O)[O-])cc1)C1=C(O)c2ccccc2S(=O)(=O)N1 | 30.9% | inactive |  | inactive | inactive | inactive |  | inactive | 26 mm |  |  |  |  |  |  |  |
| COc1ccc(/C=N/NC(=O)C2=C(O)c3ccccc3S(=O)(=O)N2)cc1OC | 38% | inactive | 20 mm | inactive | inactive | inactive |  |  | 11 mm |  |  |  |  |  |  |  |
